# ChEMBL document CHEMBL1137710, “Synthesis and in vitro antitumor activity of new quinoxaline derivatives” (2009)
# Legend:
# Format in all cases: functional
# [1] = test system: CCRF-CEM; assay: Growth inhibition of human CCRF-CEM cells after 48 hrs by sulforhodamine B assay; details: for TGI: read-out: pTGI (converted)
# Outline: (§1)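 NCI 60-human-tumor-cell-line panel, with compounds tested over a 5-log dose range. Values are taken from dose-response curves as log10 molar concentrations: GI50 is 50% net growth inhibition, TGI is total growth inhibition, and LC50 is 50% net cell death.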
# [2] = test system: SR; assay: Growth inhibition of human SR cells after 48 hrs by sulforhodamine B assay
# Outline: (§2)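 Run in the NCI 60-human-tumour-cell-line panel, tested over a 5-log dose range. Dose–response curves gave three values per cell line, each as a log10 molar concentration: GI50 (50% inhibition of net cell growth), TGI (total inhibition of net growth) and LC50 (50% net cell death). The mean graph midpoint is the arithmetic mean over all lines, with insensitive lines entered at the highest concentration tested.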
# [3] = test system: MOLT-4; assay: Growth inhibition of human MOLT4 cells after 48 hrs by sulforhodamine B assay; details: MOLT-4, 48 h; for TGI: read-out: pTGI (converted); outline: as §1
# [4] = test system: A549; assay: Growth inhibition of human A549 cells after 48 hrs by sulforhodamine B assay; details: A549, 48 h; for TGI: read-out: pTGI (converted); outline: as §1
# [5] = test system: EKVX; assay: Growth inhibition of human EKVX cells after 48 hrs by sulforhodamine B assay; details: for TGI: read-out: pTGI (converted); outline: as §1
# [6] = test system: NCI-H226; assay: Growth inhibition of human NCI-H226 cells after 48 hrs by sulforhodamine B assay; details: NCI-H226, 48 h; for TGI: read-out: pTGI (converted); outline: as §1
# [7] = test system: NCI-H23; assay: Growth inhibition of human NCI-H23 cells after 48 hrs by sulforhodamine B assay; details: NCI-H23, 48 h; for TGI: read-out: pTGI (converted); outline: as §1
# [8] = test system: NCI-H460; assay: Growth inhibition of human NCI-H460 cells after 48 hrs by sulforhodamine B assay; details: NCI-H460, 48 h; for TGI: read-out: pTGI (converted); outline: as §1
# [9] = test system: COLO 205; assay: Growth inhibition of human COLO205 cells after 48 hrs by sulforhodamine B assay; details: COLO 205, 48 h; for TGI: read-out: pTGI (converted); outline: as §1
# [10] = test system: HCT-116; assay: Growth inhibition of human HCT116 cells after 48 hrs by sulforhodamine B assay; details: HCT-116, 48 h; for TGI: read-out: pTGI (converted); outline: as §1
# [11] = test system: KM12; assay: Growth inhibition of human KM12 cells after 48 hrs by sulforhodamine B assay; details: KM12, 48 h; for TGI: read-out: pTGI (converted); outline: as §1
# [12] = test system: SF-295; assay: Growth inhibition of human SF295 cells after 48 hrs by sulforhodamine B assay; details: SF-295, 48 h; for TGI: read-out: pTGI (converted); outline: as §1
# [13] = test system: SF-539; assay: Growth inhibition of human SF539 cells after 48 hrs by sulforhodamine B assay; details: SF-539, 48 h; for TGI: read-out: pTGI (converted); outline: as §1
# [14] = test system: Malme-3M; assay: Growth inhibition of human MALME-3M cells after 48 hrs by sulforhodamine B assay; details: for CC50: read-out: pLC50 (the source's name) (converted); for TGI: read-out: pTGI (converted); outline: as §1
# [15] = test system: SK-MEL-2; assay: Growth inhibition of human SK-MEL-2 cells after 48 hrs by sulforhodamine B assay; details: SK-MEL-2, 48 h; for CC50: read-out: pLC50 (the source's name) (converted); for TGI: read-out: pTGI (converted); outline: as §1
# [16] = test system: SK-MEL-5; assay: Growth inhibition of human SK-MEL-5 cells after 48 hrs by sulforhodamine B assay; details: SK-MEL-5, 48 h; for CC50: read-out: pLC50 (the source's name) (converted); for TGI: read-out: pTGI (converted); outline: as §1
# [17] = test system: UACC-257; assay: Growth inhibition of human UACC257 cells after 48 hrs by sulforhodamine B assay; details: UACC-257, 48 h; for CC50: read-out: pLC50 (the source's name) (converted); for TGI: read-out: pTGI (converted); outline: as §2
# [18] = test system: OVCAR-5; assay: Growth inhibition of human OVCAR5 cells after 48 hrs by sulforhodamine B assay; details: OVCAR-5, 48 h; for CC50: read-out: pLC50 (the source's name) (converted); for TGI: read-out: pTGI (converted); outline: as §1
# [19] = test system: SK-OV-3; assay: Growth inhibition of human SKOV3 cells after 48 hrs by sulforhodamine B assay; details: SK-OV-3, 48 h; for CC50: read-out: pLC50 (the source's name) (converted); for TGI: read-out: pTGI (converted); outline: as §1
# [20] = test system: A498; assay: Growth inhibition of human A498 cells after 48 hrs by sulforhodamine B assay; details: A498, 48 h; for CC50: read-out: pLC50 (the source's name) (converted); for TGI: read-out: pTGI (converted); outline: as §1
# [21] = test system: ACHN; assay: Growth inhibition of human ACHN cells after 48 hrs by sulforhodamine B assay
# [22] = test system: RXF 393; assay: Growth inhibition of human RXF393 cells after 48 hrs by sulforhodamine B assay; details: RXF 393, 48 h; for CC50: read-out: pLC50 (the source's name) (converted); for TGI: read-out: pTGI (converted); outline: as §1
# [23] = test system: SN12C; assay: Growth inhibition of human SN12C cells after 48 hrs by sulforhodamine B assay; details: for CC50: read-out: pLC50 (the source's name) (converted); for TGI: read-out: pTGI (converted); outline: as §2
# [24] = test system: TK-10; assay: Growth inhibition of human TK10 cells after 48 hrs by sulforhodamine B assay; details: TK-10, 48 h; for CC50: read-out: pLC50 (the source's name) (converted); for TGI: read-out: pTGI (converted); outline: as §2
# [25] = test system: DU-145; assay: Growth inhibition of human DU145 cells after 48 hrs by sulforhodamine B assay; details: DU-145, 48 h; for CC50: read-out: pLC50 (the source's name) (converted); for TGI: read-out: pTGI (converted); outline: as §1
# [26] = test system: MDA-MB-231; assay: Growth inhibition of human MDA-MB-231 cells after 48 hrs by sulforhodamine B assay; details: MDA-MB-231, 48 h; for CC50: read-out: pLC50 (the source's name) (converted); for TGI: read-out: pTGI (converted); outline: as §1
# [27] = test system: T47D; assay: Growth inhibition of human T47D cells after 48 hrs by sulforhodamine B assay; details: for CC50: read-out: pLC50 (the source's name) (converted); for TGI: read-out: pTGI (converted); outline: as §2
compound,measurement,setting,value
Nc1cc(N)c2nc(-c3ccccc3)c(Oc3ccc(Cl)c(Cl)c3)nc2c1,GI50,[1],2.95 µM
same,LC50,[1],> 100 µM
same,TGI,[1],> 100 µM
same,LC50 (concentration giving 50% net cell death),[2],> 100 µM
same,GI50,[3],6.31 µM
same,LC50,[3],> 100 µM
same,TGI,[3],> 100 µM
same,GI50,[4],18.2 µM
same,LC50,[4],> 100 µM
same,TGI,[4],43.7 µM
same,GI50,[5],2.14 µM
same,LC50 (50% net cell kill),[5],41.7 µM
same,TGI,[5],8.32 µM
same,GI50,[6],15.1 µM
same,LC50,[6],> 100 µM
same,TGI,[6],49 µM
same,GI50,[7],15.5 µM
same,LC50 (50% net cell kill concentration),[7],> 100 µM
same,TGI,[7],39.8 µM
same,GI50,[8],18.2 µM
same,LC50 (50% net cell kill),[8],> 100 µM
same,TGI,[8],70.8 µM
same,GI50,[9],20.4 µM
same,LC50 (50% net cell kill),[9],> 100 µM
same,TGI,[9],67.6 µM
same,GI50,[10],15.8 µM
same,LC50 (concentration causing 50% net cell death),[10],> 100 µM
same,TGI,[10],47.9 µM
same,GI50,[11],6.31 µM
same,LC50 (50% net cell kill),[11],> 100 µM
same,TGI,[11],39.8 µM
same,GI50,[12],13.8 µM
same,LC50 (50% net cell kill),[12],69.2 µM
same,TGI,[12],30.9 µM
same,GI50,[13],13.5 µM
same,LC50,[13],64.6 µM
same,TGI,[13],29.5 µM
same,GI50,[14],15.8 µM
same,CC50,[14],89.1 µM
same,TGI,[14],37.2 µM
same,GI50,[15],5.62 µM
same,CC50,[15],89.1 µM
same,TGI,[15],23.4 µM
same,GI50,[16],9.77 µM
same,CC50,[16],83.2 µM
same,TGI,[16],28.8 µM
same,GI50,[17],28.2 µM
same,CC50,[17],> 100 µM
same,TGI,[17],87.1 µM
same,GI50,[18],25.1 µM
same,CC50,[18],> 100 µM
same,TGI,[18],58.9 µM
same,GI50,[19],24 µM
same,CC50,[19],> 100 µM
same,TGI,[19],66.1 µM
same,GI50,[20],91.2 µM
same,CC50,[20],> 100 µM
same,TGI,[20],> 100 µM
same,GI50,[21],9.33 µM
same,CC50,[21]; read-out: pLC50 (the source's name) (converted),> 100 µM
same,TGI,[21]; read-out: pTGI (converted),47.9 µM
same,GI50,[22],6.03 µM
same,CC50,[22],> 100 µM
same,TGI,[22],58.9 µM
same,GI50,[23],11.5 µM
same,CC50,[23],> 100 µM
same,TGI,[23],> 100 µM
same,GI50,[24],24.5 µM
same,CC50,[24],> 100 µM
same,TGI,[24],63.1 µM
same,GI50,[25],29.5 µM
same,CC50,[25],> 100 µM
same,TGI,[25],> 100 µM
same,GI50,[26],10.2 µM
same,CC50,[26],66.1 µM
same,TGI,[26],26.3 µM
same,GI50,[27],24.5 µM
same,CC50,[27],> 100 µM
same,TGI,[27],79.4 µM
Nc1cc(N)c2nc(-c3ccccc3)c(NCc3ccc(Cl)c(Cl)c3)nc2c1,GI50,[1],0.132 µM
same,LC50,[1],17.4 µM
same,TGI,[1],1.82 µM
same,GI50,[2],1.62 µM
same,LC50 (concentration giving 50% net cell death),[2],> 100 µM
same,TGI,[2]; read-out: pTGI (converted),6.03 µM
same,GI50,[3],2.09 µM
same,LC50,[3],> 100 µM
same,TGI,[3],> 100 µM
same,GI50,[4],10.7 µM
same,LC50,[4],69.2 µM
same,TGI,[4],27.5 µM
same,GI50,[5],11 µM
same,LC50 (50% net cell kill),[5],> 100 µM
same,TGI,[5],38.9 µM
same,GI50,[6],22.4 µM
same,LC50,[6],95.5 µM
same,TGI,[6],46.8 µM
same,GI50,[7],14.1 µM
same,LC50 (50% net cell kill concentration),[7],55 µM
same,TGI,[7],27.5 µM
same,GI50,[8],20.9 µM
same,LC50 (50% net cell kill),[8],> 100 µM
same,TGI,[8],46.8 µM
same,GI50,[9],17 µM
same,LC50 (50% net cell kill),[9],66.1 µM
same,TGI,[9],33.9 µM
same,GI50,[10],11.5 µM
same,LC50 (concentration causing 50% net cell death),[10],50.1 µM
same,TGI,[10],24 µM
same,GI50,[11],3.39 µM
same,LC50 (50% net cell kill),[11],> 100 µM
same,TGI,[11],21.4 µM
same,GI50,[12],15.5 µM
same,LC50 (50% net cell kill),[12],89.1 µM
same,TGI,[12],37.2 µM
same,GI50,[13],4.57 µM
same,LC50,[13],83.2 µM
same,TGI,[13],18.6 µM
same,GI50,[14],3.39 µM
same,CC50,[14],50.1 µM
same,TGI,[14],13.8 µM
same,GI50,[15],1.91 µM
same,CC50,[15],9.55 µM
same,TGI,[15],4.27 µM
same,GI50,[16],3.47 µM
same,CC50,[16],34.7 µM
same,TGI,[16],10.7 µM
same,GI50,[17],4.57 µM
same,CC50,[17],43.7 µM
same,TGI,[17],15.8 µM
same,GI50,[18],24 µM
same,CC50,[18],69.2 µM
same,TGI,[18],40.7 µM
same,GI50,[19],18.6 µM
same,CC50,[19],69.2 µM
same,TGI,[19],36.3 µM
same,GI50,[20],17.4 µM
same,CC50,[20],60.3 µM
same,TGI,[20],32.4 µM
same,GI50,[22],3.09 µM
same,CC50,[22],> 100 µM
same,TGI,[22],17 µM
same,GI50,[23],6.03 µM
same,CC50,[23],87.1 µM
same,TGI,[23],24 µM
same,GI50,[24],12.9 µM
same,CC50,[24],72.4 µM
same,TGI,[24],30.2 µM
same,GI50,[25],16.2 µM
same,CC50,[25],69.2 µM
same,TGI,[25],33.1 µM
same,GI50,[26],1.58 µM
same,CC50,[26],> 100 µM
same,TGI,[26],4.47 µM
same,GI50,[27],19.5 µM
same,CC50,[27],> 100 µM
same,TGI,[27],55 µM
